Results: ChEMBL document CHEMBL3352188, “Synthesis, antimicrobial and molecular docking studies of enantiomerically pure N-alkylated β-amino alcohols from phenylpropanolamines” (2014)

Experiments:
[1] = tested on: Salmonella typhimurium; assay: Antimicrobial activity against Salmonella typhimurium MTCC 1251 after 24 hrs by two fold dilution method; type: functional, Salmonella enterica subsp. enterica serovar Typhimurium; conditions: Salmonella enterica, MTCC 1251, 24 h
Procedure, shortened: (§1)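 Broth two-fold serial dilution in 96-well plates from 1000 to 7.81 µg/mL, compound in DMSO (2%). Inoculum was grown in MHB for 24 h at 37 °C; plates were incubated 24 h at 37 °C. 5 µL of broth was spotted onto MHA; MIC was the lowest concentration with no visible growth on agar. Streptomycin was the positive control.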

[2] = tested on: Staphylococcus aureus; assay: Antimicrobial activity against Staphylococcus aureus MTCC 96 at 1 mg/disc after 24 hrs by disc diffusion assay; type: functional
Procedure, shortened: (§2)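 Disc diffusion on Mueller Hinton agar. Inoculum was grown in MHB for 24 h at 37 °C, swabbed onto the plates and dried for 10 min. Discs with 1 mg compound were left 30 min at room temperature for diffusion, then incubated at 37 °C for 24 h. Inhibition zone was read in mm; run twice. Solvent was the negative control, streptomycin the positive control.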

[3] = tested on: Micrococcus luteus; assay: Bactericidal activity against Micrococcus luteus MTCC 106 after 24 hrs by two fold dilution method; type: functional; conditions: MTCC 106, 24 h
Procedure, shortened: (§3)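 Tubes held 5 mL MHB with two-fold dilutions from 1000 to 7.81 µg/mL and were inoculated with 5 × 10^5 to 1 × 10^6 cells in 0.1 mL MHB, incubated without shaking. Turbidity was checked at 20 h, tubes vortexed and re-incubated 4 h.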

[4] = tested on: Candida albicans; assay: Antimicrobial activity against Candida albicans MTCC 227 at 1 mg/disc after 24 hrs by disc diffusion assay; type: functional
[5] = tested on: Proteus vulgaris; assay: Antimicrobial activity against Proteus vulgaris MTCC 1771 after 24 hrs by two fold dilution method; type: functional; conditions: MTCC 1771, 24 h; procedure, shortened: as §1
[6] = tested on: Bacillus subtilis; assay: Antimicrobial activity against Bacillus subtilis MTCC 441 after 24 hrs by two fold dilution method; type: functional; conditions: MTCC 441, 24 h; procedure, shortened: as §1
[7] = tested on: Malassezia pachydermatis; assay: Antimicrobial activity against Malassezia pachydermatis after 48 to 72 hrs by two fold dilution method; type: functional
Procedure, shortened: (§4)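 Yeast was grown in Sabouraud dextrose broth at 28 °C for 48 h and tested per CLSI reference methods. Two-fold serial dilutions from 1000 to 7.81 µg/mL, compound in DMSO (2%), in 96-well plates, incubated 48–72 h at 28 °C. MIC was the lowest concentration with no visible fungal growth. Ketoconazole was the positive control.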

[8] = tested on: Staphylococcus aureus; assay: Bactericidal activity against methicillin-resistant Staphylococcus aureus MTCC 96 after 24 hrs by two fold dilution method; type: functional; conditions: MTCC 96, 24 h; procedure, shortened: as §3
[9] = tested on: Proteus vulgaris; assay: Antimicrobial activity against Proteus vulgaris MTCC 1771 at 1 mg/disc after 24 hrs by disc diffusion assay; type: functional; procedure, shortened: as §2
[10] = tested on: Klebsiella pneumoniae; assay: Antimicrobial activity against Klebsiella pneumoniae MTCC 109 at 1 mg/disc after 24 hrs by disc diffusion assay; type: functional; procedure, shortened: as §2
[11] = tested on: Candida albicans; assay: Fungicidal activity against Candida albicans MTCC 227 after 48 to 72 hrs by two fold dilution method; type: functional
[12] = tested on: Salmonella typhimurium; assay: Bactericidal activity against Salmonella typhimurium MTCC 1251 after 24 hrs by two fold dilution method; type: functional, Salmonella enterica subsp. enterica serovar Typhimurium; conditions: Salmonella enterica, MTCC 1251, 24 h; procedure, shortened: as §3
[13] = tested on: Proteus vulgaris; assay: Bactericidal activity against Proteus vulgaris MTCC 1771 after 24 hrs by two fold dilution method; type: functional; conditions: MTCC 1771, 24 h; procedure, shortened: as §3
[14] = tested on: Klebsiella pneumoniae; assay: Antimicrobial activity against Klebsiella pneumoniae MTCC 109 after 24 hrs by two fold dilution method; type: functional; conditions: MTCC 109, 24 h; procedure, shortened: as §1
[15] = tested on: Salmonella enterica subsp. enterica serovar Paratyphi B; assay: Bactericidal activity against Salmonella paratyphi B after 24 hrs by two fold dilution method; type: functional; procedure, shortened: as §3
[16] = tested on: Shigella flexneri; assay: Bactericidal activity against Shigella flexneri MTCC 1457 after 24 hrs by two fold dilution method; type: functional; conditions: MTCC 1457, 24 h; procedure, shortened: as §3
[17] = tested on: Malassezia pachydermatis; assay: Fungicidal activity against Malassezia pachydermatis after 48 to 72 hrs by two fold dilution method; type: functional
[18] = tested on: Micrococcus luteus; assay: Antimicrobial activity against Micrococcus luteus MTCC 106 at 1 mg/disc after 24 hrs by disc diffusion assay; type: functional; procedure, shortened: as §2
[19] = tested on: Pseudomonas aeruginosa; assay: Bactericidal activity against Pseudomonas aeruginosa MTCC 741 after 24 hrs by two fold dilution method; type: functional; conditions: MTCC 741, 24 h; procedure, shortened: as §3
[20] = tested on: Micrococcus luteus; assay: Antimicrobial activity against Micrococcus luteus MTCC 106 after 24 hrs by two fold dilution method; type: functional; conditions: MTCC 106, 24 h; procedure, shortened: as §1
[21] = tested on: Malassezia pachydermatis; assay: Antimicrobial activity against Malassezia pachydermatis at 1 mg/disc after 24 hrs by disc diffusion assay; type: functional
[22] = tested on: Shigella flexneri; assay: Antimicrobial activity against Shigella flexneri MTCC 1457 after 24 hrs by two fold dilution method; type: functional; conditions: MTCC 1457, 24 h; procedure, shortened: as §1
[23] = tested on: Klebsiella aerogenes; assay: Antimicrobial activity against Enterobacter aerogenes MTCC 111 at 1 mg/disc after 24 hrs by disc diffusion assay; type: functional; procedure, shortened: as §2
[24] = tested on: Salmonella typhimurium; assay: Antimicrobial activity against Salmonella typhimurium MTCC 1251 at 1 mg/disc after 24 hrs by disc diffusion assay; type: functional, Salmonella enterica subsp. enterica serovar Typhimurium; procedure, shortened: as §2
[25] = tested on: Shigella flexneri; assay: Antimicrobial activity against Shigella flexneri MTCC 1457 at 1 mg/disc after 24 hrs by disc diffusion assay; type: functional; procedure, shortened: as §2
[26] = tested on: Bacillus subtilis; assay: Antimicrobial activity against Bacillus subtilis MTCC 441 at 1 mg/disc after 24 hrs by disc diffusion assay; type: functional; procedure, shortened: as §2
[27] = tested on: Staphylococcus aureus; assay: Antimicrobial activity against methicillin-resistant Staphylococcus aureus MTCC 96 after 24 hrs by two fold dilution method; type: functional; conditions: MTCC 96, 24 h; procedure, shortened: as §1
[28] = tested on: Pseudomonas aeruginosa; assay: Antimicrobial activity against Pseudomonas aeruginosa MTCC 741 after 24 hrs by two fold dilution method; type: functional; conditions: MTCC 741, 24 h; procedure, shortened: as §1
[29] = tested on: Staphylococcus aureus; assay: Bactericidal activity against Staphylococcus aureus MTCC 96 after 24 hrs by two fold dilution method; type: functional; conditions: MTCC 96, 24 h; procedure, shortened: as §3
[30] = tested on: Klebsiella pneumoniae; assay: Bactericidal activity against Klebsiella pneumoniae MTCC 109 after 24 hrs by two fold dilution method; type: functional; conditions: MTCC 109, 24 h; procedure, shortened: as §3
[31] = tested on: Staphylococcus aureus; assay: Antimicrobial activity against […] Staphylococcus aureus MTCC 96 at 1 mg/disc after 24 hrs by disc diffusion assay; type: functional; procedure, shortened: as §2
[32] = tested on: Klebsiella aerogenes; assay: Antimicrobial activity against Enterobacter aerogenes MTCC 111 after 24 hrs by two fold dilution method; type: functional; conditions: MTCC 111, 24 h; procedure, shortened: as §1
[33] = tested on: Salmonella enterica subsp. enterica serovar Paratyphi B; assay: Antimicrobial activity against Salmonella paratyphi B at 1 mg/disc after 24 hrs by disc diffusion assay; type: functional; procedure, shortened: as §2
[34] = tested on: Pseudomonas aeruginosa; assay: Antimicrobial activity against Pseudomonas aeruginosa MTCC 741 at 1 mg/disc after 24 hrs by disc diffusion assay; type: functional; procedure, shortened: as §2
[35] = tested on: Salmonella enterica subsp. enterica serovar Paratyphi B; assay: Antimicrobial activity against Salmonella paratyphi B after 24 hrs by two fold dilution method; type: functional; procedure, shortened: as §1
[36] = tested on: Bacillus subtilis; assay: Bactericidal activity against Bacillus subtilis MTCC 441 after 24 hrs by two fold dilution method; type: functional; conditions: MTCC 441, 24 h; procedure, shortened: as §3
[37] = tested on: Klebsiella aerogenes; assay: Bactericidal activity against Enterobacter aerogenes MTCC 111 after 24 hrs by two fold dilution method; type: functional; conditions: MTCC 111, 24 h; procedure, shortened: as §3
[38] = tested on: Candida albicans; assay: Antimicrobial activity against Candida albicans MTCC 227 after 48 to 72 hrs by two fold dilution method; type: functional; procedure, shortened: as §4
[39] = tested on: Staphylococcus aureus; assay: Antimicrobial activity against Staphylococcus aureus MTCC 96 after 24 hrs by two fold dilution method; type: functional; conditions: MTCC 96, 24 h; procedure, shortened: as §1

## C[C@H](N[C@H](C)c1ccccc1)[C@H](O)c1ccccc1.Cl
[1]
  MIC: 250 µg/mL
[2]
  inhibition zone (IZ): 16 mm
[3]
  MBC: 250 µg/mL
[4]
  inhibition zone (IZ): 14 mm
[5]
  MIC: 250 µg/mL
[6]
  MIC: 125 µg/mL
[7]
  MIC: 125 µg/mL
[8]
  MBC: 500 µg/mL
[9]
  inhibition zone (IZ): 12 mm
[10]
  inhibition zone (IZ): 13 mm
[11]
  MFC: 125 µg/mL
[12]
  MBC: 500 µg/mL
[13]
  MBC: 500 µg/mL
[14]
  MIC: 250 µg/mL
[15]
  MBC: 250 µg/mL
[16]
  MBC: 500 µg/mL
[17]
  MFC: 125 µg/mL
[18]
  inhibition zone (IZ): 14 mm
[19]
  MBC: 125 µg/mL
[20]
  MIC: 125 µg/mL
[21]
  inhibition zone (IZ): 15 mm
[22]
  MIC: 250 µg/mL
[23]
  inhibition zone (IZ): 13 mm
[24]
  inhibition zone (IZ): 11 mm
[25]
  inhibition zone (IZ): 16 mm
[26]
  inhibition zone (IZ): 14 mm
[27]
  MIC: 250 µg/mL
[28]
  MIC: 62.5 µg/mL
[29]
  MBC: 62.5 µg/mL
[30]
  MBC: 500 µg/mL
[31]
  inhibition zone (IZ): 11 mm
[32]
  MIC: 125 µg/mL
[33]
  inhibition zone (IZ): 14 mm
[34]
  inhibition zone (IZ): 16 mm
[35]
  MIC: 125 µg/mL
[36]
  MBC: 125 µg/mL
[37]
  MBC: 250 µg/mL
[38]
  MIC: 125 µg/mL
[39]
  MIC: 62.5 µg/mL

## COc1ccc([C@@H](C)N[C@@H](C)[C@H](O)c2ccccc2)cc1.Cl
[1]
  MIC: 250 µg/mL
[2]
  inhibition zone (IZ): 15 mm
[3]
  MBC: 250 µg/mL
[4]
  inhibition zone (IZ): 17 mm
[5]
  MIC: 62.5 µg/mL
[6]
  MIC: 125 µg/mL
[7]
  MIC: 62.5 µg/mL
[8]
  MBC: 250 µg/mL
[9]
  inhibition zone (IZ): 17 mm
[10]
  inhibition zone (IZ): 18 mm
[11]
  MFC: 62.5 µg/mL
[12]
  MBC: 500 µg/mL
[13]
  MBC: 62.5 µg/mL
[14]
  MIC: 62.5 µg/mL
[15]
  MBC: 125 µg/mL
[16]
  MBC: 31.2 µg/mL
[17]
  MFC: 62.5 µg/mL
[18]
  inhibition zone (IZ): 15 mm
[19]
  MBC: 250 µg/mL
[20]
  MIC: 125 µg/mL
[21]
  inhibition zone (IZ): 18 mm
[22]
  MIC: 31.2 µg/mL
[23]
  inhibition zone (IZ): 14 mm
[24]
  inhibition zone (IZ): 13 mm
[25]
  inhibition zone (IZ): 18 mm
[26]
  inhibition zone (IZ): 14 mm
[27]
  MIC: 125 µg/mL
[28]
  MIC: 125 µg/mL
[29]
  MBC: 250 µg/mL
[30]
  MBC: 125 µg/mL
[31]
  inhibition zone (IZ): 15 mm
[32]
  MIC: 125 µg/mL
[33]
  inhibition zone (IZ): 16 mm
[34]
  inhibition zone (IZ): 15 mm
[35]
  MIC: 125 µg/mL
[36]
  MBC: 250 µg/mL
[37]
  MBC: 125 µg/mL
[38]
  MIC: 62.5 µg/mL
[39]
  MIC: 125 µg/mL
